Activity calls are given as the source filed them. The rule behind the calls is not given here.
How the values were obtained:
[1] = Cytotoxicity against human ARPE-19 cells assessed as reduction in nuclei count measured after 10 days for Hoechst 33342 staining based microscopic analysis; type: cell-based; conditions: time 10 day
Outline: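 ARPE-19 epithelial cells seeded at 8k/well in complete DMEM with 10% FBS and treated with increasing compound concentrations 24 h later. Incubated 10 days at 37 °C. Formalin-fixed, stained with Hoechst 33342 (1 μg mL–1), and nuclei counted by high-content imaging. Counts normalized to DMSO wells. CC50 is the concentration reducing nuclei count by 50%. Mean of two wells ± SD.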

Human betaherpesvirus 5 [2] = assay: Antiviral activity against Human cytomegalovirus infected in MRC5 cells measured after 6 days by fluorescence based microscopic analysis; type: functional, cell-based
Outline: (§1)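 MRC-5 primary fibroblasts in phenol red-free DMEM with 10% FBS were seeded 8k/well. At 24 h they were treated with compound, infected with hCMV ANCHOR at MOI 1, and fixed 6 days post infection. High-content imaging gave infection rate (fluorescent/total cells) and replication (integrated ANCHOR spot intensity) over ≥1000 cells/well, normalized to DMSO; mean of three wells ± SD.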

Human betaherpesvirus 5 [3] = assay: Antiviral activity against Human cytomegalovirus infected in ARPE-19 cells measured after 10 days by fluorescence based microscopic analysis; type: functional, cell-based
Outline: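 Cells were ARPE-19 in phenol red-free DMEM with 10% FBS, seeded 8k/well. At 24 h they received a range of compound concentrations and hCMV ANCHOR at MOI 10, then were fixed 10 days post infection. Imaging scored infection rate (fluorescent/total cells) and ANCHOR spot intensity over ≥1000 cells/well, normalized to DMSO and used to derive IC50; mean of three wells ± SD.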

[4] = Cytotoxicity against human MRC5 cells assessed as reduction in nuclei count measured after 6 days for Hoechst 33342 staining based microscopic analysis; type: cell-based; conditions: time 6 day
Outline: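 MRC-5 fibroblasts seeded at 8k/well in complete DMEM with 10% FBS and treated 24 h later with increasing compound concentrations. Incubated 6 days at 37 °C, 5% CO2. Formalin-fixed, Hoechst 33342 (1 μg mL–1) stained, and nuclei counted by high-content imaging. Counts normalized to DMSO wells. CC50 is the concentration halving the nuclei count. Mean of two wells ± SD.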

Human betaherpesvirus 5 [5] = assay: Antiviral activity against Human cytomegalovirus harboring ANCHOR infected in MRC5 cells assessed as reduction in viral infection at measured after 6 days by microscopic analysis relative to control; type: functional, cell-based; conditions: time 6.0 day; outline: as §1
Human betaherpesvirus 5 [6] = assay: Antiviral activity against Human cytomegalovirus infected in MRC5 cells assessed as reduction in viral plaque at 0.3 uM measured after 6 days by microscopic analysis; type: functional, cell-based; conditions: time 6.0 day
Outline: (§2)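 MRC-5 fibroblasts seeded at 8k cells/well and infected 24 h later with fluorescent hCMV ANCHOR strain at MOI 1, with compound added at increasing concentrations. Cultured 6 days, fixed with formalin, nuclei stained with Hoechst, and imaged by high-content microscopy. Fluorescent plaques and replication centres were scored against DMSO-treated cells.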

[7] = Selectivity index, ratio of CC50 for human ARPE-19 cells assessed as reduction in nuclei count measured after […] 33342 staining based microscopic analysis to EC50 Human cytomegalovirus infected in ARPE-19 cells measured after 10 days by microscopic analysis; type: toxicity, cell-based; conditions: read-out: Ratio CC50/EC50
Outline: (§3)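 CC50 comes from Hoechst nuclei counts after compound treatment, normalized to DMSO. IC50 comes from hCMV ANCHOR infection at MOI 1 in MRC-5 (read 6 dpi) or MOI 10 in ARPE-19 (read 10 dpi). Infection rate is fluorescent cells over total cells, from at least 1000 cells per well, in triplicate wells. SI is CC50 divided by IC50.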

Human betaherpesvirus 5 [8] = assay: Antiviral activity against Human cytomegalovirus infected in MRC5 cells assessed as reduction in viral plaque at 1.25 uM measured after 6 days by microscopic analysis; type: functional, cell-based; conditions: time 6.0 day; outline: as §2
Human betaherpesvirus 5 [9] = assay: Antiviral activity against Human cytomegalovirus harboring ANCHOR infected in ARPE-19 cells assessed as reduction in viral infection measured after 10 days by microscopic analysis relative to control; conditions: time 10.0 day
[10] = Selectivity index, ratio of CC50 for human MRC5 cells assessed as reduction in nuclei count measured after 6 days for Hoechst 33342 staining based microscopic analysis to EC50 Human cytomegalovirus infected in MRC5 cells measured after 6 days by microscopic analysis; type: toxicity, cell-based; conditions: time 6 day, read-out: Ratio CC50/EC50; outline: as §3
Human betaherpesvirus 5 [11] = assay: Antiviral activity against Human cytomegalovirus harboring ANCHOR infected in MRC5 cells assessed as reduction in viral infection at 0.75 uM measured after 6 days by microscopic analysis relative to control; type: functional; design: scale not given: the % may be the effect or the level left; conditions: time 6 day; outline: as §1
Human betaherpesvirus 5 [12] = assay: Antiviral activity against Human cytomegalovirus harboring ANCHOR infected in MRC5 cells assessed as reduction in virus-induced cytopathic effect; type: functional, cell-based
Human betaherpesvirus 5 [13] = assay: Antiviral activity against Human cytomegalovirus harboring ANCHOR infected in ARPE-19 cells assessed as reduction in viral infection at 0.75 uM measured after 6 days by microscopic analysis relative to control; type: functional; conditions: time 6 day
Outline: (§4)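 ARPE-19 epithelial cells grown in phenol red-free DMEM with 10% FBS, seeded 8k/well. After 24 h they were treated with compound and infected with hCMV ANCHOR (fluorescently labelled viral DNA) at MOI 10, then fixed 6 days post infection. High-content imaging scored infection rate (fluorescent/total cells) and replication (integrated ANCHOR spot intensity) over ≥1000 cells/well, normalized to DMSO; mean of three wells ± SD.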

Human betaherpesvirus 5 [14] = assay: Antiviral activity against Human cytomegalovirus harboring ANCHOR infected in ARPE-19 cells assessed as reduction in viral replication at 0.75 uM measured after 6 days by microscopic analysis relative to control; type: functional; conditions: time 6 day; outline: as §4
Human betaherpesvirus 5 [15] = assay: Antiviral activity against Human cytomegalovirus harboring ANCHOR infected in MRC5 cells assessed as reduction in viral replication at 0.75 uM measured after 6 days by microscopic analysis relative to control; type: functional; design: scale not given: the % may be the effect or the level left; conditions: time 6 day; outline: as §1
Human betaherpesvirus 5 [16] = assay: Antiviral activity against Human cytomegalovirus infected in MRC5 cells assessed as reduction in viral plaque at 2.5 uM measured after 6 days by microscopic analysis relative to control; type: functional; design: scale not given: the % may be the effect or the level left; conditions: time 6 day
Outline: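 Compound-treated MRC-5 fibroblasts were infected with hCMV ANCHOR at MOI 1, fixed 6 days post infection and imaged by fluorescence microscopy. Fluorescent viral plaques and replication centres were compared against vehicle (DMSO)-treated wells.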

[17] = Human betaherpesvirus 5, MRC5, 144 h, read-out: IC50
[18] = Human betaherpesvirus 5, ARPE-19, 240 h, read-out: IC50

Row | Compound | CC50 at 240 h [1] [µM] | IC50 (Human betaherpesvirus 5 [2]; mrc5) | IC50 (Human betaherpesvirus 5 [3]; arpe-19) | CC50 at 144 h [4] [µM] | IC50 (Human betaherpesvirus 5 [2]; [17]) [µM] | IC50 (Human betaherpesvirus 5 [3]; [18]) [µM] | selectivity ratio [7] | selectivity ratio at 144 h [10] | also measured
1 | O=[N+]([O-])c1ccc(-c2c3nc(c4ccc([nH]4)c(-c4ccc([N+](=O)[O-])c(F)c4)c4ccc([nH]4)c(-c4ccc([N+](=O)[O-])c(F)c4)c4ccc2[nH]4)C=C3)cc1F | > 50 | Not Active | Not Active | > 50 |  |  |  |  | 
2 | O=[N+]([O-])c1cc(-c2c3nc(c4ccc([nH]4)c(-c4cc([N+](=O)[O-])c(Br)cc4F)c4ccc([nH]4)c(-c4cc([N+](=O)[O-])c(Br)cc4F)c4ccc2[nH]4)C=C3)c(F)cc1Br | > 50 | Not Active | Not Active | > 50 |  |  |  |  | 
3 | O=[N+]([O-])c1cc(F)cc(-c2c3ccc([nH]3)c(-c3cc(F)ccc3[N+](=O)[O-])c3nc(c4ccc([nH]4)c(-c4cc(F)ccc4[N+](=O)[O-])c4ccc2[nH]4)C=C3)c1 | > 50 |  |  | > 50 | 2 | 0.22 | > 227 | > 25 | Activity (Human betaherpesvirus 5 [5]): Dose-dependent effect; Activity (Human betaherpesvirus 5 [6]): Active; Activity (Human betaherpesvirus 5 [8]): Active; Activity (Human betaherpesvirus 5 [9]): Dose-dependent effect
4 | O=[N+]([O-])c1ccc(F)c(-c2c3nc(c4ccc([nH]4)c(-c4c(F)ccc([N+](=O)[O-])c4F)c4ccc([nH]4)c(-c4c(F)ccc([N+](=O)[O-])c4F)c4ccc2[nH]4)C=C3)c1F | 9.8 |  |  | 8.77 | 0.86 | 0.31 | 31.6 | 10.2 | 
5 | O=[N+]([O-])c1cc(F)cc(-c2c3nc(c4ccc([nH]4)c(-c4cc(F)cc([N+](=O)[O-])c4)c4ccc([nH]4)c(-c4cc(F)cc([N+](=O)[O-])c4)c4ccc2[nH]4)C=C3)c1 | > 50 | Not Active |  | > 50 |  | 1.9 | > 26 |  | 
6 | O=[N+]([O-])c1cccc(-c2c3nc(c4ccc([nH]4)c(-c4cccc([N+](=O)[O-])c4)c4ccc([nH]4)c(-c4ccccc4)c4ccc2[nH]4)C=C3)c1 | > 50 | Not Active | Not Active | > 50 |  |  |  |  | 
7 | O=[N+]([O-])c1cc(F)cc(-c2c3nc(c4ccc([nH]4)c(-c4cc(F)cc([N+](=O)[O-])c4)c4ccc([nH]4)c(-c4cc(F)ccc4[N+](=O)[O-])c4ccc2[nH]4)C=C3)c1 | 16.5 | Not Active |  | 18 |  | 0.32 | 51 |  | 
8 | O=[N+]([O-])c1ccc(F)cc1-c1c2nc(c3ccc([nH]3)c(-c3cc(F)ccc3[N+](=O)[O-])c3ccc([nH]3)c(-c3cc(F)ccc3[N+](=O)[O-])c3ccc1[nH]3)C=C2 | > 50 |  |  | > 50 | 7.1 | 5.2 | > 10 | > 7 | 
9 | O=[N+]([O-])c1ccc(F)c(-c2c3nc(c4ccc([nH]4)c(-c4cc([N+](=O)[O-])ccc4F)c4ccc([nH]4)c(-c4cc([N+](=O)[O-])ccc4F)c4ccc2[nH]4)C=C3)c1 | 50 |  |  | 3.7 | 1.5 | 1.3 | 39 | 2.4 | Activity (Human betaherpesvirus 5 [11]): 60%; Activity (Human betaherpesvirus 5 [12]): Active; fold change (FC) (Human betaherpesvirus 5 [13]): 10; fold change (FC) (Human betaherpesvirus 5 [14]): 5; Activity (Human betaherpesvirus 5 [15]): 80%
10 | O=[N+]([O-])c1ccc(-c2c3nc(c4ccc([nH]4)c(-c4ccc([N+](=O)[O-])cc4F)c4ccc([nH]4)c(-c4ccc([N+](=O)[O-])cc4F)c4ccc2[nH]4)C=C3)c(F)c1 | 5.3 |  |  | 3.4 | 0.7 | 0.25 | 21.2 | 4.5 | 
11 | O=[N+]([O-])c1ccc(Cl)cc1-c1c2nc(c3ccc([nH]3)c(-c3cc(Cl)ccc3[N+](=O)[O-])c3ccc([nH]3)c(-c3cc(Cl)ccc3[N+](=O)[O-])c3ccc1[nH]3)C=C2 | > 50 | Not Active | Not Active | > 50 |  |  |  |  | 
12 | CN(C)c1ccc(-c2c3nc(c4ccc([nH]4)c(-c4ccc(N(C)C)cc4[N+](=O)[O-])c4ccc([nH]4)c(-c4ccc(N(C)C)cc4[N+](=O)[O-])c4ccc2[nH]4)C=C3)c([N+](=O)[O-])c1 | > 50 | Not Active | Not Active | > 50 |  |  |  |  | 
13 | O=[N+]([O-])c1cc(-c2c3nc(c4ccc([nH]4)c(-c4ccc(F)c([N+](=O)[O-])c4)c4ccc([nH]4)c(-c4ccc(F)c([N+](=O)[O-])c4)c4ccc2[nH]4)C=C3)ccc1F | > 50 | Not Active | Not Active | > 50 |  |  |  |  | 
14 | O=[N+]([O-])c1cc(C(F)(F)F)ccc1-c1c2nc(c3ccc([nH]3)c(-c3ccc(C(F)(F)F)cc3[N+](=O)[O-])c3ccc([nH]3)c(-c3ccc(C(F)(F)F)cc3[N+](=O)[O-])c3ccc1[nH]3)C=C2 | > 50 |  |  | > 50 | 2.8 | 5 | > 10 | > 17 | 
15 | O=[N+]([O-])c1cc(F)ccc1-c1c2nc(c3ccc([nH]3)c(-c3ccc(F)cc3[N+](=O)[O-])c3ccc([nH]3)c(-c3ccc(F)cc3[N+](=O)[O-])c3ccc1[nH]3)C=C2 | > 50 |  |  | > 50 | 3 | 4.3 | > 11 | > 16 | Activity (Human betaherpesvirus 5 [5]): Dose-dependent effect; Activity (Human betaherpesvirus 5 [9]): Dose-dependent effect
16 | O=[N+]([O-])c1cccc(-c2c3nc(c4ccc([nH]4)c(-c4cccc([N+](=O)[O-])c4F)c4ccc([nH]4)c(-c4cccc([N+](=O)[O-])c4F)c4ccc2[nH]4)C=C3)c1F | > 50 |  |  | > 50 | 1.8 | 0.6 | > 82 | > 27 | Activity (Human betaherpesvirus 5 [5]): Dose-dependent effect; Activity (Human betaherpesvirus 5 [8]): Active; Activity (Human betaherpesvirus 5 [16]): 100%; Activity (Human betaherpesvirus 5 [9]): Dose-dependent effect
17 | O=[N+]([O-])c1cccc(-c2c3nc(c4ccc([nH]4)c(-c4cccc([N+](=O)[O-])c4)c4ccc([nH]4)c(-c4ccc(F)c([N+](=O)[O-])c4)c4ccc2[nH]4)C=C3)c1 | > 50 | Not Active |  | > 50 |  | 5 | > 10 |  | 
